Measurements collected from several papers.
Protocols differ between the studies behind these lines.
Target: Serine/threonine-protein kinase ULK1 (ULK1, Homo sapiens, UniProt O75385)
One construct used (O75385 1-1050): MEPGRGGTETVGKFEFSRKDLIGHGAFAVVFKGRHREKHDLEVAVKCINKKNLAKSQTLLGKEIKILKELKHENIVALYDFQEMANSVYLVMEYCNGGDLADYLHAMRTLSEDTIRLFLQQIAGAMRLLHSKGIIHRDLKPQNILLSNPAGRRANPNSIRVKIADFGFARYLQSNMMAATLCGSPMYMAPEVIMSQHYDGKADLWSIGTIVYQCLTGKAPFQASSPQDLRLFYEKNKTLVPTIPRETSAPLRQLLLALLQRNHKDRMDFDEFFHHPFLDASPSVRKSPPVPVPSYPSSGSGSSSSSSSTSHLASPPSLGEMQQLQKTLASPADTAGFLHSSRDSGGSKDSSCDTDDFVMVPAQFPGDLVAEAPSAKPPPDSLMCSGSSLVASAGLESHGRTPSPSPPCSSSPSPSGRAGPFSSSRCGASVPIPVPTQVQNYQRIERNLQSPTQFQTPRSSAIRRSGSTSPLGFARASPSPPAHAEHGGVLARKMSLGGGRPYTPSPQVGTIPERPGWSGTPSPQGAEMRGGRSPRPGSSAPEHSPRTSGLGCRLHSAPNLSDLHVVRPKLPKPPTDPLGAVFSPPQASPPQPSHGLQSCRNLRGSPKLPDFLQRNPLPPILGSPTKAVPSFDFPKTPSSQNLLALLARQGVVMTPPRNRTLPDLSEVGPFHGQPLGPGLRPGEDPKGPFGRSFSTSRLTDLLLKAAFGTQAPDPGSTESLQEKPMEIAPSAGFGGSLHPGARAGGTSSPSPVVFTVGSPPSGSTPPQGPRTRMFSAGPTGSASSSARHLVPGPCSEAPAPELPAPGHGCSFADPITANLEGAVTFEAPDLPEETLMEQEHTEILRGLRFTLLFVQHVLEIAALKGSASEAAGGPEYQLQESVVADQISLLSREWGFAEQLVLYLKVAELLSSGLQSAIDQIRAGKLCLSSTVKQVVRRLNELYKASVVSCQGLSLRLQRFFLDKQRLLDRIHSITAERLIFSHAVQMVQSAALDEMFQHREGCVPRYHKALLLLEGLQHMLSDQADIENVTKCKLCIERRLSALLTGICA

N#CCCc1ccc2c(c1)-c1[nH]c3ccc([N+](=O)[O-])cc3c1CC(=O)N2  remaining signal (cell-free assay; 0.5 µM): 94.2%
Nc1ncnc2occ(-c3ccc(NC(=O)Nc4cc(C(F)(F)F)ccc4F)cc3)c12  remaining signal (cell-free assay; inhibitor; 20 µM): 48%
C#Cc1cccc(Nc2ncnc3cc(OCCOC)c(OCCOC)cc23)c1  remaining signal (cell-free assay; 0.5 µM): 113%
FC(F)(F)Oc1cccc(-c2cnc3ccc(-c4ccncc4)nn23)c1  activity vs control (enzyme activity; inhibitor; radiometric; 5 µM): 92%
CCC(=N\O)/C(C)=C/c1ccc(F)cc1  remaining binding (cell-free assay; competition with immobilised ligand; 1 µM): 85%
Cc1nn(CC(F)(F)F)cc1Nc1ncc(C2CC2)c(NCc2ccc(S(N)(=O)=O)cc2)n1  remaining activity (enzyme activity; inhibitor; radiometric; 1 µM): 106%
N#Cc1ccc(Nc2ccc3[nH]c(=O)[nH]c3c2)c(Cl)c1  remaining binding (cell-free assay; competition with immobilised ligand; 1 µM): 81%
COc1cc(/C=C/C(=O)CC(=O)/C=C/c2ccc(O)c(OC)c2)ccc1O  activity vs control (enzyme activity; inhibitor; 1 µM): 88%
Cc1nc(Cc2cccc(C(F)(F)F)c2)sc1-c1ccc(C(N)=O)nc1  remaining binding (cell-free assay; competition with immobilised ligand; 1 µM): 100%
COc1cccc2c(NCc3ccccc3)nc(-n3c(N)nc4ccccc43)nc12  inhibition (target engagement in cells; inhibitor; chemoproteomics; 20 mM): -8.3%
O=C(Nc1cccc(Nc2ncc(Br)c(NCCc3cnc[nH]3)n2)c1)N1CCCC1  remaining activity (enzyme activity; inhibitor; radiometric; 1 µM): 6%
CO[C@H]1CC[C@H](CNc2ccc(S(=O)(=O)NC(=O)c3ccc(N4CCN(CC5=C(c6ccc(Cl)cc6)CC(C)(C)CC5)CC4)cc3Oc3cnc4[nH]ccc4c3)cc2[N+](=O)[O-])CC1  remaining binding (cell-free assay; competition with immobilised ligand; 1 µM): 82%
Brc1cnc(Nc2cccc(CN3CCOCC3)c2)nc1NCCc1c[nH]cn1  remaining activity (enzyme activity; inhibitor; radiometric; 1 µM): 3%
CCOCCn1cc(C(=O)Nc2ccc(-n3nc(-c4cccnc4)cc3C(F)(F)F)cn2)ccc1=O  remaining binding (cell-free assay; competition with immobilised ligand; 1 µM): 76%
Cc1nn(CC(F)(F)F)cc1Nc1nccc(NCCCNC(=O)C2CCC2)n1  remaining activity (enzyme activity; inhibitor; radiometric; 1 µM): 96%
Cc1c(C(=O)O)cc(-c2ccc(C3CCNCC3)cc2)c2ccc(-c3ccc(C(F)(F)F)cc3)cc12  remaining binding (binding; competition with immobilised ligand; 1 µM): 100%
Cc1nn(CC(F)(F)F)cc1Nc1ncc(Br)c(NCCCNC(=O)C2CCC2)n1  remaining activity (enzyme activity; inhibitor; radiometric; 1 µM): 3%
Cc1cc(NC(=O)c2cccc3cc(-c4cccc5[nH]nc(N)c45)ccc23)ccc1F  activity vs control (enzyme activity; inhibitor; 0.1 µM): 95%
Cc1nn(CC(F)(F)F)cc1Nc1nccc(NCCc2cnc[nH]2)n1  remaining activity (enzyme activity; inhibitor; radiometric; 1 µM): 88%
CCCCNc1ncc2c(-c3ccc(F)cc3)nn(C[C@H]3CC[C@H](N)CC3)c2n1  inhibition (target engagement in cells; inhibitor; chemoproteomics; 20 mM): 3.7%
O=C(NCCCNc1ccnc(Nc2cccc(NC(=O)N3CCCC3)c2)n1)C1CCC1  remaining activity (enzyme activity; inhibitor; radiometric; 1 µM): 75%
O=C1NC(=O)c2cc(Nc3ccc(F)cc3)c(Nc3ccc(F)cc3)cc21  remaining signal (cell-free assay; 0.5 µM): 102%
